# Active and inactive are the calls of the source. No cut-off for these calls is given here.
# What was measured:
# [1] = biological target: Mitogen-activated protein kinase 13 (Homo sapiens) (UniProt O15264); experiment: Inhibition of recombinant human GST-tagged P38delta (1 to 365 residues) expressed in Escherichia coli assessed as remaining activity at 10 uM using MBP as substrate incubated for 30 mins in presence of [gamma-33P]ATP by filter binding method relative to control
# In short: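 Kinase panel run robotically at 21 °C for 30 min, linear in time and enzyme. […] Compound tested at 1 or 10 µM. Activity given as percentage of incubations without compound, mean of triplicates ± S.D.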
# mTORC1 (Homo sapiens) [2] = biological target: T1, mTORC1 (Homo sapiens) (UniProt P42345+Q8N122+Q9BVC4); settings: HEK293, dose 100-300 nM, time 30.0 min
# mTORC2 (Homo sapiens) [3] = biological target: T2, mTORC2 (Homo sapiens) (UniProt P42345+Q6R327+Q9BVC4+Q9BPZ7); settings: HEK293, dose 30-1000 nM, time 30.0 min
# [4] = biological target: Protein kinase C alpha type (Homo sapiens) (UniProt P17252); experiment: (§1) Inhibition of recombinant human N-terminal His6-tagged PKCalpha (1 to 672 residues) expressed in baculovirus infected Sf21 cells assessed as remaining activity at 10 uM using Histone H1 as substrate incubated for 30 mins in presence of [gamma-33P]ATP by filter binding method relative to control
# mTORC1 (Homo sapiens) [5] = biological target: T1, mTORC1 (Homo sapiens); settings: HEK293, dose 30.0 nM, time 30.0 min
# [6] = biological target: Mitogen-activated protein kinase 14 (Homo sapiens) (UniProt Q16539); experiment: Inhibition of recombinant human N-terminal GST-tagged P38alpha (1 to 360 residues) expressed in Escherichia coli assessed as remaining activity at 1 uM using MBP as substrate incubated for 30 mins in presence of [gamma-33P]ATP by filter binding method relative to control
# In short: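 Incubation was 30 min at room temperature (21 °C) under conditions linear with time and enzyme amount. Activity is reported as percent of control lacking compound, triplicate mean ± S.D.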
# MEF [7] = experiment: Inhibition of mTORC2 in serum starved Rictor knockout MEF cells assessed as reduction IGF1-stimulated AKT phosphorylation at Thr308 residue at 100 to 1000 nM incubated for 20 mins by immunoblot analysis; assay type: cell-based; settings: Mus musculus, dose 100-1000 nM
# In short: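 Serum withdrawn 16 h. Inhibitor or vehicle given 30 min before stimulation with 50 ng/ml IGF-1 for 20 min. Lysed in Tris lysis buffer and immunoblotted for Akt Thr308 phosphorylation with ECL detection. Applies to HEK-293 and to wild-type, Rictor, Sin1 or mLST8 knockout MEFs. Three independent experiments.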
# [8] = biological target: Dual specificity tyrosine-phosphorylation-regulated kinase 2 (Homo sapiens) (UniProt Q92630); experiment: Inhibition of recombinant human N-terminal GST-tagged DYRK2 (3 to 528 residues) expressed in Escherichia coli assessed as remaining activity at 1 uM using KKISGRLSPIMTEQ as substrate incubated for 30 mins in presence of [gamma-33P]ATP by filter binding method relative to control
# In short: (§2)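 Run robotically for 30 min at 21 °C under linear conditions. Compound at 1 or 10 µM. Percentage activity remaining versus control without compound, triplicate mean ± S.D.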
# MEF [9] = experiment: Induction of cell cycle arrest in MEF cells assessed as accumulation at G1 phase at 3 uM incubated for 1 to 3 days by propidium iodide staining based flow cytometric analysis (reference value: 21.4 +/- 1.7%); assay type: toxicity; settings: mouse, time 1-3 day
# mTORC1 (Homo sapiens) [10] = biological target: T1, mTORC1 (Homo sapiens); settings: HEK293, dose 30-1000 nM, time 30.0 min
# [11] = biological target: Myosin light chain kinase (Homo sapiens) (UniProt Q32MK0); experiment: Inhibition of MLCK (unknown origin) assessed as remaining activity at 1 uM relative to control
# In short: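 Profiling-centre panel assay performed robotically at 21 °C for 30 min, linear with time and enzyme. […] Values are percent of compound-free control activity, the mean of triplicates ± S.D.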
# [12] = biological target: Sphingosine kinase 1 (Homo sapiens) (UniProt Q9NYA1); experiment: Inhibition of SPHK1 (unknown origin) assessed as remaining activity at 10 uM using sphingosine as substrate incubated for 30 mins in presence of ATP relative to control
# In short: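 SPHK1 assayed with 10 μM sphingosine, 10 μM ATP in 50 mM Tris/HCl pH 7.5, 150 mM NaCl, 5 mM MgCl2, 1 mM EGTA, 1 mM DTT, 30 min at room temperature. ATP remaining read by Kinase-Glo Plus luminescence after 10 min. Activity as % of control, triplicate.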
# mTORC1 (Homo sapiens) [13] = biological target: T1, mTORC1 (Homo sapiens); settings: HEK293, dose 30.0 nM, time 30.0 min; remark: listed apart in the source
# [14] = system: RAC-alpha serine/threonine-protein kinase (Homo sapiens), P31749 [S473D]; experiment: as §1, with “human” for “human N-terminal”, “AKT1 S473D mutant (118” for “PKCalpha (1”, “480” for “672”, “1” for “10”, “crosstide peptide” for “Histone H1”
# In short: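 Radiometric panel assay run robotically at 21 °C for 30 min, linear in time and enzyme. […] Activity is expressed as percentage of the compound-omitted control, averaged from triplicates ± S.D.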
# [15] = biological target: Casein kinase I isoform delta (Homo sapiens) (UniProt P48730); experiment: Inhibition of recombinant human N-terminal GST-tagged CK1delta (1 to 415 residues) expressed in Escherichia coli assessed as remaining activity at 1 uM using RRKDLHDDEEDEAMSITA as substrate incubated for 30 mins in presence of [gamma-33P]ATP by filter binding method relative to control
# In short: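 Robotic radiometric panel assay, 30 min at room temperature (21 °C), with 10 mM magnesium acetate. […] Compound at 1 or 10 µM. Residual activity expressed relative to compound-free control; triplicate average ± S.D.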
# [16] = system: Ribosomal protein S6 kinase beta-1 (Homo sapiens), P23443 [T412E]; experiment: Inhibition of recombinant human His6-tagged S6K1 T412E mutant (1 to 421 residues) expressed in baculovirus infected Sf21 cells assessed as remaining activity at 10 uM using KKRNRTLTV as substrate incubated for 30 mins in presence of [gamma-33P]ATP by filter binding method relative to control
# In short: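 Incubations ran robotically for 30 min at room temperature (21 °C) under linear conditions. Results are percent activity remaining versus controls without compound, as the mean of triplicates ± S.D.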
# mTORC2 (Homo sapiens) [17] = biological target: T2, mTORC2 (Homo sapiens); settings: HEK293, dose 30-1000 nM, time 30.0 min; remark: listed apart in the source
# [18] = biological target: Dual specificity tyrosine-phosphorylation-regulated kinase 2 (Homo sapiens) (UniProt Q92630); experiment: Inhibition of recombinant human N-terminal GST-tagged DYRK2 (3 to 528 residues) expressed in Escherichia coli assessed as remaining activity at 10 uM using KKISGRLSPIMTEQ as substrate incubated for 30 mins in presence of [gamma-33P]ATP by filter binding method relative to control; in short: as §2
# Chain of Dual specificity tyrosine-phosphorylation-regulated kinase 2 (Homo sapiens) (Q92630 whole entry, the tested form may be a part): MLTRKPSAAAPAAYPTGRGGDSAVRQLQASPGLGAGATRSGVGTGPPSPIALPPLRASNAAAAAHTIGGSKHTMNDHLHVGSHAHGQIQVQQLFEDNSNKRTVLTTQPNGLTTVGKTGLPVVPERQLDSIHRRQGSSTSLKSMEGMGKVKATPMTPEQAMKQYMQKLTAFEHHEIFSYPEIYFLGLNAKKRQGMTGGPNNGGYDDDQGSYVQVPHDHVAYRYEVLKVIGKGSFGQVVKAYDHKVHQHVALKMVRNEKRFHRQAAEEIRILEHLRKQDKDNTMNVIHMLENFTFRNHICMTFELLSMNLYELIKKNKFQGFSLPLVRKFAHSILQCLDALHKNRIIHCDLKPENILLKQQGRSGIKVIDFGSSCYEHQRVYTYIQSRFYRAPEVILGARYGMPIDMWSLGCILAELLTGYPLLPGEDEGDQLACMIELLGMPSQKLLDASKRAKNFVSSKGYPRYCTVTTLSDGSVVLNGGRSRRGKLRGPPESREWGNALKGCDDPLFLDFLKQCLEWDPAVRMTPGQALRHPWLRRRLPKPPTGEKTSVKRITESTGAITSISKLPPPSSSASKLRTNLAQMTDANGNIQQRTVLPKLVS
# Chain of Casein kinase I isoform delta (Homo sapiens) (P48730 whole entry, looked up, the tested form may be a part, canonical isoform): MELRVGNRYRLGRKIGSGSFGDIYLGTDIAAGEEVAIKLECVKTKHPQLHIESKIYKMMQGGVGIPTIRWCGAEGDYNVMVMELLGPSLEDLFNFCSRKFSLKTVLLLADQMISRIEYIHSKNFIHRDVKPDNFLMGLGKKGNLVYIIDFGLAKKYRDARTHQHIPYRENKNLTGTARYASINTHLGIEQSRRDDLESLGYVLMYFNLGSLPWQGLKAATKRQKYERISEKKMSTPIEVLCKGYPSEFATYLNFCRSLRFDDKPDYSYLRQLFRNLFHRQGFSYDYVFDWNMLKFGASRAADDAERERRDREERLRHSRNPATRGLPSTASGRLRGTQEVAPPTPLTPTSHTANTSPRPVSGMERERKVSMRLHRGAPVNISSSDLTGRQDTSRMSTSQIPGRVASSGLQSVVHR
# Chain of Mitogen-activated protein kinase 14 (Homo sapiens) (Q16539 whole entry, the tested form may be a part): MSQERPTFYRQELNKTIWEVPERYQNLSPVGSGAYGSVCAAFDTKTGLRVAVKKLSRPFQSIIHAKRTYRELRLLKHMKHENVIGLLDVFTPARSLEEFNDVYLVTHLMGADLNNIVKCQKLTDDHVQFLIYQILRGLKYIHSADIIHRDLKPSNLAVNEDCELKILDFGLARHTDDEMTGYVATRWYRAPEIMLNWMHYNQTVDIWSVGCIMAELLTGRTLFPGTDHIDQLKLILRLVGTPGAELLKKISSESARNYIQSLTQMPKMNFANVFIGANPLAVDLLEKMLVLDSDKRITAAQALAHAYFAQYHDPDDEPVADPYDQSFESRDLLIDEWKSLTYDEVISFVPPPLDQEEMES
# Chain of Mitogen-activated protein kinase 13 (Homo sapiens) (O15264 whole entry, the tested form may be a part): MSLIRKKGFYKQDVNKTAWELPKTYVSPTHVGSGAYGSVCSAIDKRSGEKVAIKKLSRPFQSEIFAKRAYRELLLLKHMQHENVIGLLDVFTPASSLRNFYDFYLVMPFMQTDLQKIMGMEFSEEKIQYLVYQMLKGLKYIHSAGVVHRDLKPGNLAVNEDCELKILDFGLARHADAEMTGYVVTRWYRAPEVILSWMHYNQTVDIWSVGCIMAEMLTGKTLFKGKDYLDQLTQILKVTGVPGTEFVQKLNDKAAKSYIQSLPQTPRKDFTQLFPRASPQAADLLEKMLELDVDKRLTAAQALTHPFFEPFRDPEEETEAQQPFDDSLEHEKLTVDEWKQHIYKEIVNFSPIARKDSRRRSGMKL
# Chain of RAC-alpha serine/threonine-protein kinase (Homo sapiens), P31749 [S473D] (P31749 whole entry S473D): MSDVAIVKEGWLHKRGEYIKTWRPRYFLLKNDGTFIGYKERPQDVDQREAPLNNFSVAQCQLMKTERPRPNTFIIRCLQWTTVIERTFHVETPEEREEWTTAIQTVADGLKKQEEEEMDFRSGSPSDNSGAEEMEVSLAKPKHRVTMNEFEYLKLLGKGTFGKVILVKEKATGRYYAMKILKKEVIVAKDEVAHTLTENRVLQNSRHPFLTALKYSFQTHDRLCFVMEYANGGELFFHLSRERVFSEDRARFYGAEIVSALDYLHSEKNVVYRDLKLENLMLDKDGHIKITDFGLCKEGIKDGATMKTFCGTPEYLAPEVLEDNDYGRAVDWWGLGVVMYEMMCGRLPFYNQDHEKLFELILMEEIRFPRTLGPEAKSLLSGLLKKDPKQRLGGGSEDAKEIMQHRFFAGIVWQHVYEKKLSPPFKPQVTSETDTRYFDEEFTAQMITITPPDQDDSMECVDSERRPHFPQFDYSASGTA
# Chain of Ribosomal protein S6 kinase beta-1 (Homo sapiens), P23443 [T412E] (P23443 whole entry T412E, looked up, the tested form may be a part): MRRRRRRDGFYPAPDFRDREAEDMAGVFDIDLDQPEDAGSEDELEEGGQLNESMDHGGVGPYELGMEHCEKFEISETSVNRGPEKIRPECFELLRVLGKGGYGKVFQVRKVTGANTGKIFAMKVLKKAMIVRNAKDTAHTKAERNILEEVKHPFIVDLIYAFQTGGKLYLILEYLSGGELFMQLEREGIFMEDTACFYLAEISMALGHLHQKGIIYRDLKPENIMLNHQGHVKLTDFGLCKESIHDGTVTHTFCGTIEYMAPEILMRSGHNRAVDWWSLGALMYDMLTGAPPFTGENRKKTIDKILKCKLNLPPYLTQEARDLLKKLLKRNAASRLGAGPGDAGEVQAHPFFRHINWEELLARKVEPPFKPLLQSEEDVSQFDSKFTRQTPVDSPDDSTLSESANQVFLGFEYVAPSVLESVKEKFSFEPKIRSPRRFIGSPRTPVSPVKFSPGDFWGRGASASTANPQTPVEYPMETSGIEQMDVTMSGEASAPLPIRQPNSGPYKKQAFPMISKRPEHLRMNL
# Chain of Myosin light chain kinase (Homo sapiens) (Q32MK0 whole entry): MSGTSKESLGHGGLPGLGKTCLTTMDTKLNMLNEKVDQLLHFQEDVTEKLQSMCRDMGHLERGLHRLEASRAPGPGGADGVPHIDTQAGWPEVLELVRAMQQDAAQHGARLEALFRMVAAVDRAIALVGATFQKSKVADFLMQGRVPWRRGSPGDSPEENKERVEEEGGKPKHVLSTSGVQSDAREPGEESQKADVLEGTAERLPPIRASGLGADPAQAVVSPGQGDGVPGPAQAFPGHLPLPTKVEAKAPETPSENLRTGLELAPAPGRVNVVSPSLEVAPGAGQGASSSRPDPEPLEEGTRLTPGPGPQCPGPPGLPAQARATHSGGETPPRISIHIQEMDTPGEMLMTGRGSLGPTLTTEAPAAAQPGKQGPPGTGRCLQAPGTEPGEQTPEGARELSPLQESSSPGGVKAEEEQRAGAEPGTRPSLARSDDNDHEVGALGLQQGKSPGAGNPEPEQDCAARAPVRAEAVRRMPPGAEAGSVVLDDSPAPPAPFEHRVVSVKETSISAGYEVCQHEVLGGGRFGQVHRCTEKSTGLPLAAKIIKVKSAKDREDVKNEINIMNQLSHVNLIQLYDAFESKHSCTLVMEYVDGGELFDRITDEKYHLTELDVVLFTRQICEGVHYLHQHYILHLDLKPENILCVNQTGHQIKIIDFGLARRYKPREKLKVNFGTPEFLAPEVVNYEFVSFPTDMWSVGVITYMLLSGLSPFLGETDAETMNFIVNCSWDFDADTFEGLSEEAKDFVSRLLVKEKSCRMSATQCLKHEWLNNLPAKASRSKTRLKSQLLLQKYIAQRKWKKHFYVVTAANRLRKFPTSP
# Chain of Sphingosine kinase 1 (Homo sapiens) (Q9NYA1 whole entry): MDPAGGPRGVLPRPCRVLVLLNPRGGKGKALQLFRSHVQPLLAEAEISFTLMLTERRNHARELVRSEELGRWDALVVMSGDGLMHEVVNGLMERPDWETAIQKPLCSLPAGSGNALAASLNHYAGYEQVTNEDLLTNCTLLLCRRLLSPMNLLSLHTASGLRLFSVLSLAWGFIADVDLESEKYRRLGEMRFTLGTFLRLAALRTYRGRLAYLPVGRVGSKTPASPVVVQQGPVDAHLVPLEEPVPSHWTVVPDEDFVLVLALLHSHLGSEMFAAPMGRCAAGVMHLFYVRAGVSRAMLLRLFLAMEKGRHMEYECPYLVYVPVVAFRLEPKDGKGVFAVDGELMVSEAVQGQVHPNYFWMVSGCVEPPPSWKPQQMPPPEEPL
compound,measurement,setting,value
COc1ccc(-c2ccc3c(N4CCOCC4)nc(N4C[C@@H](C)O[C@@H](C)C4)nc3n2)cc1CO [Ku-0063794],Activity,[1],87%
same,inhibition,mTORC1 (Homo sapiens) [2],100%
same,inhibition,mTORC2 (Homo sapiens) [3],Active
same,Activity,[4],86%
same,inhibition,mTORC1 (Homo sapiens) [5],Active
same,Activity,[6],101%
same,inhibition,MEF [7],Active
same,Activity,[8],92%
same,Activity,MEF [9],42.4%
same,inhibition,mTORC1 (Homo sapiens) [10],Dose-Dependent Effect
same,Activity,[11],82%
same,Activity,[12],99%
same,inhibition,mTORC1 (Homo sapiens) [13],Active
same,Activity,[14],98%
same,Activity,[15],112%
same,Activity,[16],98%
same,inhibition,mTORC2 (Homo sapiens) [17],Dose-Dependent Effect
same,Activity,[18],96%
